TAAR1 antagonist: human TAAR1 antagonists, primary screen, Fluo-8 calcium fluorescence, CHO RD-HGA16 cells; antagonist; inhibition, % at 3 µM; 360,000 compounds, 1.5% hits; AID 624466, 2012;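 active = inhibition above a per-plate cutoff, the mean inhibition of test compounds on that plate plus 3 SD, cut at about 49% in these data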
Target sequence (Q96RJ0 whole entry, looked up): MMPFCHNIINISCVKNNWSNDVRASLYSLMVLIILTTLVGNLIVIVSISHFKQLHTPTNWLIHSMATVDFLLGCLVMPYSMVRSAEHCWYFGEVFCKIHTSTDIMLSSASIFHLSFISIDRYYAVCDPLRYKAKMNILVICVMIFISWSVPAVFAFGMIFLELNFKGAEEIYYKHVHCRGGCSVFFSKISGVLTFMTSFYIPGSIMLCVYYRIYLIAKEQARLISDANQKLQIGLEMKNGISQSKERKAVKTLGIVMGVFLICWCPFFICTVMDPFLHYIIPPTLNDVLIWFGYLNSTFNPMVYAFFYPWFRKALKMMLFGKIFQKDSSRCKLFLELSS
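Test system: RD-HGA16 CHO cells with stable hTAAR1 and Gα16 / Probe or stimulus: EC80 β-phenethylamine stimulus / Times: seeding 17-24 h prior, 75-min 37 °C, 30-min RT dye loading / Detection: Fluo-8 calcium-sensitive fluorescence / Read-out basis: % inhibition scaled between DMSO and EC80 PEA controls / Repeats: singlicate, one well per test compound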
OX1R antag-1: OX1R (HCRTR1) antagonists, primary screen, fluorescence, CHO/OX1R cells, Fluo-8 calcium, orexin A; Fluo-8 calcium fluorescence; 330,000 compounds, 0.43% hits; Orexin/Hypocretin receptor type 1 (Homo sapiens), O43613; inhibition, % at 5 µM;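 active = inhibition above its plate's threshold, mean inhibition of all tested compounds on the plate plus 3 SD, cut at about 37% in these data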
CHO parental Ca: ATP-evoked calcium signal inhibitors, parental CHO, primary screen, counter-screen for OX1R antagonist project, cell-based, fluorescence, Fluo-8 calcium dye. 330,000 compounds, 0.63% hits. parental CHO-K1, ATP-induced calcium, Fluo-8 fluorescence. inhibition, % at 5.6 µM;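 active = inhibition above that plate's mean sample inhibition plus 3 SD, cut at about 26% in these data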
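Material: Parental CHO cells | Reagent: ATP | Compound dosing: Single nominal dose of 5.6 µM per compound | Detection: Intracellular calcium via Fluo-8 no-wash fluorescent dye | Read-out: % inhibition of ATP-induced calcium mobilization | Benchmarks: Low control ATP plus DMSO, high control DMSO only | Replicates: Singlicate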
TAAR1 agonist: human TAAR1 agonists, primary screen, Fluo-8 calcium fluorescence, CHO RD-HGA16 cells; Trace amine-associated receptor 1 (Homo sapiens), Q96RJ0; vehicle wells 0%, saturating PEA agonist 100%; activation, % at 3 µM; 360,000 compounds, 0.99% hits; AID 624467, 2012;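 active = activation above the mean activation of all test compounds in the run plus 3 SD, cut at about 38% in these data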
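Assay system: CHO-derived RD-HGA16 cells with stable Gα16 and human TAAR1; timing: 17-24 h seeding, 75 min 37 °C dye, 30 min RT; read-out: % activation from peak over basal fluorescence ratio, DMSO-to-PEA scaled; measured by: kinetic Fluo-8 calcium fluorescence; benchmarks: low control DMSO, high control PEA (EC100); doses: 3 µM single concentration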
GPR7 antag: GPR7 receptor antagonists, primary screen, cell-based, fluorescence, single concentration | Neuropeptides B/W receptor type 1 (Homo sapiens), P48145 | GPR7-expressing cells, fluorescence antagonist assay | inhibition, % at 4.4 µM | 290,000 compounds, 1.1% hits | AID 1861, 2009; in the data active = inhibition above about 16%, passing the limit was not always enough;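 note: cells stimulated with the agonist NPW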
Target sequence (P48145 whole entry, looked up): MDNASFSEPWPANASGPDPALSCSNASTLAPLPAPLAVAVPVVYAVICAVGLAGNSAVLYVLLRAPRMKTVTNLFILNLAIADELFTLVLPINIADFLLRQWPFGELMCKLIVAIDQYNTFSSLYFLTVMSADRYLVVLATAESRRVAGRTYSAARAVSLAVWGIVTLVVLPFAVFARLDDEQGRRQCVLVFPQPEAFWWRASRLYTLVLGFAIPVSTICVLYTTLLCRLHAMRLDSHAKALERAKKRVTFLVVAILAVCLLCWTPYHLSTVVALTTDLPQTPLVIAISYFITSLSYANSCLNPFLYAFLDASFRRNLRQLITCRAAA
OX1R antag-2: antagonists of human orexin 1 receptor (OX1R); inhibition, % at 6.6 µM; AID 485270, 2010; 330,000 compounds, 1.8% hits; OX1R-expressing cells, FRET antagonist read-out; in the data active = inhibition mostly above about 38%, no sharp cut-off; inactive = mostly below about 40%
Hits are given with their value; n = inactive; x = no result given. Only some compounds are listed: those with a hit (about 4.5% of all), similar ones and a draw of the others.

SMILES	TAAR1 antagonist	OX1R antag-1	CHO parental Ca	TAAR1 agonist	GPR7 antag	OX1R antag-2
Cc1ccc(/C=N/n2c(C3CCCCC3)n[nH]c2=S)cc1	n	n	42.8	n	n	n
CNC(=O)c1ccsc1NC(=O)c1ccc2c(c1)CCCC2	51.4	n	n	n	n	n
Cc1ccnn1CC(=O)N/N=C/c1cccs1	n	n	n	n	n	n
O[C@H]1C[C@H](c2ccccc2)N(CC2CCCCC2)C[C@@H]1n1cc(C2CC2)nn1	n	x	x	n	x	x
O=S(=O)(/N=C(\c1ccccc1)N1CCOCC1)c1ccc(Cl)cc1	n	n	n	n	n	n
O=C(NC(=S)NCc1cccnc1)c1ccc([N+](=O)[O-])cc1	n	n	n	n	n	74.7
COC1=CC(C)C2CC3OC(O)CC4C(C)=C(OC)C(=O)C(C2(C)C1=O)C34C (centres undefined)	n	x	x	n	x	x
COC(=O)[C@H](C)NC(=O)NC1CCCc2ccccc21 (some centres undefined)	x	61.5	35.8	x	n	n
O=C(NCc1ccccc1)c1cccc2c(-c3cccnc3)coc12	n	x	x	n	x	x
COc1ccccc1C/C(N)=N/OC(=O)c1ccco1	n	n	n	n	n	n
C/C(N)=C(/C#N)C(=O)CSc1nnnn1-c1ccccc1	n	n	n	n	n	n
CCOC(=O)c1nn(-c2ccc(F)cc2)c(=O)c(C#N)c1C	n	n	n	n	n	53.9
Cc1cccn2c(=O)c3cc(C(=O)NCCN4CCOCC4)c(=N)n(CCCN4CCOCC4)c3nc12	n	n	n	n	n	52.1
COc1cccc(CCNC(=O)CC2C(=O)NCCN2Cc2ccc(C)o2)c1 (centres undefined)	n	n	n	n	n	n
CCOc1cccc(-c2c(C(=O)N/N=C/c3ccc(C)o3)nnn2-c2nonc2N)c1	n	n	n	62.4	n	n
O=C(Cn1cnc([N+](=O)[O-])n1)NCc1ccccc1	n	n	n	n	n	72.0
CCOC(=O)C1Nc2ccc(C(F)(F)F)cc2C2c3ccccc3CC12 (centres undefined)	n	n	n	n	x	n
O=C1NC(=S)/C(=C\c2ccc(-c3ccccc3Cl)o2)S1	50.1	n	n	n	n	n
CCOc1ccc2nc(NC(=O)c3ccccn3)sc2c1	n	n	n	n	n	n
Nn1cnnc1N/N=C/c1ccccc1C(F)(F)F	n	n	n	n	n	n
Nc1nc2ccc(Cl)cc2cc1C(=O)NC1CC1	n	x	x	n	x	x
C=CCn1c(SCC(N)=O)nnc1-c1cccc(Br)c1	n	n	n	n	n	n
COCCCn1c(=NC(C)=O)c(C#N)cc2c(=O)n3cccc(C)c3nc21	n	n	n	n	n	n
COc1ccc2ccccc2c1CN1CCN(c2ncc(Cc3ccccc3)cn2)CC1	n	x	x	n	x	x
Cc1cc(NC(=O)c2cccnc2Cl)ccc1NC(=O)c1cc2ccccc2o1	n	n	n	40	n	n
SMILES	TAAR1 antagonist	OX1R antag-1	CHO parental Ca	TAAR1 agonist	GPR7 antag	OX1R antag-2
CCc1nc2c(OCc3ccc(F)c(F)c3)cccn2c1N(C)C(=O)c1cccs1	n	x	x	n	x	x
Cc1ccc(S(=O)(=O)C=CS(=O)(=O)c2ccc(C)cc2)cc1	50.1	x	x	n	x	x
COc1ccc2nc(C(F)(F)C(F)(F)F)c(C#N)c(N)c2c1	n	n	n	42.3	n	n
COc1ccccc1CNC(=O)COC(=O)c1ccc(-n2cnnn2)cc1	n	n	n	n	x	n
C=CCSc1nc(N)c2c(C)c(C)sc2n1	n	n	n	n	n	46.1
CCOc1ccccc1NC(=O)CSc1nc2cccnc2n1C	n	n	n	n	n	53
C/C=C(/C)C(=O)OC(C)(C)[C@@H]1Cc2c(ccc3ccc(=O)oc23)O1	n	n	n	n	n	n
O=C1OC(c2ccc(O)cc2)(c2ccccc2O)c2ccccc21 (centres undefined)	n	x	x	n	x	x
Cc1noc(C)c1CSCC(=O)Oc1ccc(N(C)S(=O)(=O)c2ccc(Cl)cc2)cc1	53	n	n	n	x	n
Cc1nc2cc(-c3ccc(F)cc3)[nH]n2c(=O)c1C	n	n	42.3	n	n	n
COC(=O)c1ccc(-c2n[nH]c(=O)c3ccccc23)cc1	n	n	n	n	n	43
O=C(NCC(c1ccc(F)cc1)N1CCOCC1)c1ccc([N+](=O)[O-])o1 (centres undefined)	n	n	n	n	x	48
CC(CCN1CCC(CN2C(=O)C(=O)NC[C@@H]2Cc2ccccc2)CC1)c1ccccc1 (some centres undefined)	n	x	x	n	x	x
C=CC[C@H](CC(=O)N(CCO)Cc1ccccc1)C(=O)N[C@H](COC(=O)[C@@H](CC=C)Cc1ccc(F)cc1)Cc1ccccc1	52.1	n	n	n	x	n
CCCc1nc2ccc(Cl)cn2c1Cc1ccsc1	n	x	x	n	x	x
O=[N+]([O-])c1c(Nc2ccccc2)ccc2nonc12	n	n	n	n	n	64
Cc1ncc(CO)c(/C=N/NC(=O)c2ccc(O)cc2)c1O	n	n	n	n	n	n
COc1ccc(OC)c(NC(=O)c2cccnc2Sc2ccccc2)c1	n	n	n	n	n	n
O=C(O)Cc1c(O)ccc2ccccc12	n	n	n	n	n	n
O=[N+]([O-])c1ccc(C[n+]2cccc3ccccc32)cc1	n	n	n	n	n	n
c1ccc(CN2c3ccccc3-c3nc4ccccc4n3C2c2ccccn2)cc1 (centres undefined)	54.8	n	n	n	n	n
COc1cccc(C2=NCCc3cc4c(cc32)OCO4)c1OC	n	n	n	n	n	n
Cc1nn(Cc2ccccc2)c(C)c1NC(=O)CSc1nc2c(c(C(F)(F)F)n1)CCc1ccccc1-2	n	n	n	n	n	n
CCOC(=O)C1(C)CCCN1C(=O)c1ccc(F)c(Cl)c1 (centres undefined)	n	x	x	n	x	x

Assay outcomes from PubChem BioAssay.
